The source made the active and inactive calls. The calls are words filed in the database; no cut-off is given here.
What was measured:
Type in all cases: functional
COLO 205 [1] = experiment: Cytotoxicity against human COLO205 cells after 48 hrs assessed as inhibition of cell growth at 10 uM after 48 hrs by SRB assay relative to control; conditions: COLO 205, 48 h, read-out: GI
Summary of the method: (§1)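 SRB protein assay in DMEM with 10% FBS at 37 °C, 5% CO2, 100% relative humidity. Cells seeded in 96-well plates, incubated 24 h, then exposed to drug at 10 µM for 48 h and processed per standard protocol. Absorbance read at 560 nm; growth percentage calculated for test wells relative to control wells.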

THP-1 = experiment: Cytotoxicity against human THP1 cells after 48 hrs assessed as inhibition of cell growth at 10 uM after 48 hrs by SRB assay relative to control; conditions: THP-1, 48 h, read-out: GI; summary of the method: as §1
IMR-32 = experiment: Cytotoxicity against human IMR32 cells after 48 hrs assessed as inhibition of cell growth at 10 uM after 48 hrs by SRB assay relative to control; conditions: IMR-32, 48 h, read-out: GI; summary of the method: as §1
CCRF-CEM = experiment: Growth inhibition of human CCRF-CEM cells after 48 hrs by SRB assay
Summary of the method: (§2)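 NCI 60-cell-line screen: after preliminary screening, tested at five dose concentrations on 59 human tumour lines covering leukemia, lung, colon, CNS, melanoma, ovarian, renal, prostate and breast.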

RPMI-8226 = experiment: Growth inhibition of human RPMI8226 cells after 48 hrs by SRB assay; conditions: RPMI-8226, 48 h; summary of the method: as §2
SR = experiment: Growth inhibition of human SR cells after 48 hrs by SRB assay
Summary of the method: (§3)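 NCI 60-cell-line panel, five-dose testing after preliminary screen; sulforhodamine B protein assay in DMEM with 10% FBS, 37 °C, 5% CO2, 100% humidity. Cells seeded and incubated 24 h before compound addition, then exposed 48 h. Absorbance read at 560 nm; growth percentage relative to control wells; GI50 taken as concentration giving 50% growth inhibition.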

A549 = experiment: Growth inhibition of human A549 cells after 48 hrs by SRB assay; conditions: A549, 48 h; summary of the method: as §2
EKVX = experiment: Growth inhibition of human EKVX cells after 48 hrs by SRB assay; summary of the method: as §2
HOP-62 = experiment: Growth inhibition of human HOP62 cells after 48 hrs by SRB assay; conditions: HOP-62, 48 h; summary of the method: as §2
HOP-92 = experiment: Growth inhibition of human HOP92 cells after 48 hrs by SRB assay; conditions: HOP-92, 48 h; summary of the method: as §2
NCI-H226 = experiment: Growth inhibition of human NCI-H226 cells after 48 hrs by SRB assay; conditions: NCI-H226, 48 h; summary of the method: as §2
NCI-H322M = experiment: Growth inhibition of human NCI-H322M cells after 48 hrs by SRB assay; summary of the method: as §2
COLO 205 [2] = experiment: Growth inhibition of human COLO205 cells after 48 hrs by SRB assay; conditions: COLO 205, 48 h; summary of the method: as §2
HCC 2998 = experiment: Growth inhibition of human HCC2998 cells after 48 hrs by SRB assay; conditions: HCC 2998, 48 h; summary of the method: as §2
HT-29 = experiment: Growth inhibition of human HT-29 cells after 48 hrs by SRB assay; conditions: HT-29, 48 h; summary of the method: as §2
KM12 = experiment: Growth inhibition of human KM12 cells after 48 hrs by SRB assay; conditions: KM12, 48 h; summary of the method: as §2
SF-268 = experiment: Growth inhibition of human SF268 cells after 48 hrs by SRB assay; conditions: SF-268, 48 h; summary of the method: as §2
SF-295 = experiment: Growth inhibition of human SF295 cells after 48 hrs by SRB assay; conditions: SF-295, 48 h; summary of the method: as §3
SF-539 = experiment: Growth inhibition of human SF539 cells after 48 hrs by SRB assay; conditions: SF-539, 48 h; summary of the method: as §3
SNB-19 = experiment: Growth inhibition of human SNB19 cells after 48 hrs by SRB assay; conditions: SNB-19, 48 h; summary of the method: as §3
U-251 = experiment: Growth inhibition of human U251cells after 48 hrs by SRB assay; conditions: U-251, 48 h; summary of the method: as §3
M14 = experiment: Growth inhibition of human M14 cells after 48 hrs by SRB assay; conditions: M14, 48 h; summary of the method: as §2
MDA-MB-435 = experiment: Growth inhibition of human MDA-MB-435 cells after 48 hrs by SRB assay; conditions: MDA-MB-435, 48 h; summary of the method: as §2
SK-MEL-28 = experiment: Growth inhibition of human SK-MEL-28 cells after 48 hrs by SRB assay; conditions: SK-MEL-28, 48 h; summary of the method: as §3
UACC-257 = experiment: Growth inhibition of human UACC257 cells after 48 hrs by SRB assay; conditions: UACC-257, 48 h; summary of the method: as §3
UACC-62 = experiment: Growth inhibition of human UACC62 cells after 48 hrs by SRB assay; conditions: UACC-62, 48 h; summary of the method: as §3
IGROV-1 = experiment: Growth inhibition of human IGROV1 cells after 48 hrs by SRB assay; conditions: IGROV-1, 48 h; summary of the method: as §2
OVCAR-4 = experiment: Growth inhibition of human OVCAR4 cells after 48 hrs by SRB assay; conditions: OVCAR-4, 48 h; summary of the method: as §2
SK-OV-3 = experiment: Growth inhibition of human SKOV3 cells after 48 hrs by SRB assay; conditions: SK-OV-3, 48 h; summary of the method: as §3
ACHN = experiment: Growth inhibition of human ACHN cells after 48 hrs by SRB assay; summary of the method: as §2
CAKI-1 = experiment: Growth inhibition of human Caki1 cells after 48 hrs by SRB assay; conditions: CAKI-1, 48 h; summary of the method: as §2
RXF 393 = experiment: Growth inhibition of human RXF393 cells after 48 hrs by SRB assay; conditions: RXF 393, 48 h; summary of the method: as §2
SN12C = experiment: Growth inhibition of human SN12C cells after 48 hrs by SRB assay; summary of the method: as §3
TK-10 = experiment: Growth inhibition of human TK10 cells after 48 hrs by SRB assay; conditions: TK-10, 48 h; summary of the method: as §3
UO-31 = experiment: Growth inhibition of human UO31 cells after 48 hrs by SRB assay; conditions: UO-31, 48 h; summary of the method: as §3
PC-3 = experiment: Growth inhibition of human PC3 cells after 48 hrs by SRB assay; conditions: PC-3, 48 h; summary of the method: as §2
DU-145 = experiment: Growth inhibition of human DU145 cells after 48 hrs by SRB assay; conditions: DU-145, 48 h; summary of the method: as §2
BT-549 = experiment: Growth inhibition of human BT549 cells after 48 hrs by SRB assay; conditions: BT-549, 48 h; summary of the method: as §2
T47D = experiment: Growth inhibition of human T47D cells after 48 hrs by SRB assay; summary of the method: as §3
MDA-MB-468 = experiment: Growth inhibition of human MDA-MB-468 cells after 48 hrs by SRB assay; conditions: MDA-MB-468, 48 h; summary of the method: as §2
MCF7 [3] = experiment: Cell cycle arrest in human MCF7 cells assessed as accumulation at G1 phase at 4 uM after 24 hrs by FACS analysis (reference value: 58.33%)
MCF7 [4] = experiment: Cell cycle arrest in human MCF7 cells assessed as accumulation at S phase at 4 uM after 24 hrs by FACS analysis (reference value: 6.79%)
MCF7 [5] = experiment: Cell cycle arrest in human MCF7 cells assessed as accumulation at G2/M phase at 4 uM after 24 hrs by FACS analysis (reference value: 34.88%)

## COc1ccc2nc(NC(=O)COc3cc(/C=C\c4cc(OC)c(OC)c(OC)c4)ccc3OC)sc2c1
COLO 205 [1]
  inhibition of growth at 10 µM: 56%
THP-1
  inhibition of growth at 10 µM: 72%
IMR-32
  inhibition of growth at 10 µM: 73%
CCRF-CEM
  GI50: 3.87 µM
RPMI-8226
  GI50: 5.43 µM
SR
  GI50: 3.69 µM
A549
  GI50: 5.19 µM
EKVX
  GI50: 5.11 µM
HOP-62
  GI50: 23 µM
HOP-92
  GI50: 6.28 µM
NCI-H226
  GI50: 4.51 µM
NCI-H322M
  GI50: inactive
COLO 205 [2]
  GI50: 3.89 µM
HCC 2998
  GI50: 7.34 µM
HT-29
  GI50: 3.34 µM
KM12
  GI50: 3.12 µM
SF-268
  GI50: 4.31 µM
SF-295
  GI50: 1.84 µM
SF-539
  GI50: 2.84 µM
SNB-19
  GI50: 6.3 µM
U-251
  GI50: 4 µM
M14
  GI50: 4.33 µM
MDA-MB-435
  GI50: 1.16 µM
SK-MEL-28
  GI50: 4.41 µM
UACC-257
  GI50: 63 µM
UACC-62
  GI50: 5.93 µM
IGROV-1
  GI50: 7 µM
OVCAR-4
  GI50: 5.31 µM
SK-OV-3
  GI50: 4.69 µM
ACHN
  GI50: 7.77 µM
CAKI-1
  GI50: 3.2 µM
RXF 393
  GI50: 2.5 µM
SN12C
  GI50: 5.75 µM
TK-10
  GI50: 7.54 µM
UO-31
  GI50: 4.31 µM
PC-3
  GI50: 4.45 µM
DU-145
  GI50: 2.04 µM
BT-549
  GI50: 21.2 µM
T47D
  GI50: 4.03 µM
MDA-MB-468
  GI50: 2.29 µM
MCF7 [3]
  Activity: 62.81%
MCF7 [4]
  Activity: 7.12%
MCF7 [5]
  Activity: 30.07%
